From ChEMBL document CHEMBL1135582, “Synthesis and structure-activity relationships of amide and hydrazide analogues of the cannabinoid CB(1) receptor antagonist N-(piperidinyl)- 5-(4-chlorophenyl)-1-(2,4-dichlorophenyl)-4-methyl-1H-pyrazole-3-carboxamide (SR141716)” (J Med Chem, 2002) come the findings set out here.

Test [1] is filed under the species Rattus norvegicus. The test is described as follows: Maximum concentration based on [35S]GTP-gamma-S binding assay in rat membranes. The test is classed as functional.
The nature of test [2]: Selectivity measured as CB2/CB1.
For test [3], the species on record is Rattus norvegicus. The test is described as follows: The effective concentration using [35S]GTP-gamma-S binding assay in rat membranes. In kind it is functional. (GTPγS resists hydrolysis and so accumulates on activated G proteins.)
In test [4] the target is Cannabinoid receptor 2 (Homo sapiens, UniProt P34972). The test is described as follows: Binding affinity at cannabinoid receptor 2 in a competition assay with [3H]CP-55940 as radioligand.
Sequence of Cannabinoid receptor 2 (P34972 whole entry): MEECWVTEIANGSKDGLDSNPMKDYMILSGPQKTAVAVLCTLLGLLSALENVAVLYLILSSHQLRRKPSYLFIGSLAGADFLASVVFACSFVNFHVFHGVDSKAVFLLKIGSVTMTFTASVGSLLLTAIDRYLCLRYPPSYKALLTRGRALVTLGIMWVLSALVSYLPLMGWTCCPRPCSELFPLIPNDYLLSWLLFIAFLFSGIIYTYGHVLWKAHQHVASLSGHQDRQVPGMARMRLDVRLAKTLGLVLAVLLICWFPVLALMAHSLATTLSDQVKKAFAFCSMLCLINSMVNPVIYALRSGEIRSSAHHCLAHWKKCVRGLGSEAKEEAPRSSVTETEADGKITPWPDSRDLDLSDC
Test [5] concerns the target T1, Cannabinoid receptor 1 (Rattus norvegicus, UniProt P20272). In words: Binding affinity in a competition assay by displacement of [3H]- SR-141716 from Cannabinoid receptor 1 in rat whole brain membrane preparation. The test is classed as cell membranes. In general terms: Loss of bound radioactivity is the signal in a displacement assay; it reports binding, not function.

The target in test [6] is T1, Cannabinoid receptor 1. In words: Binding affinity in a competition assay by displacement of [3H]CP-55940 from Cannabinoid receptor 1 in rat whole brain membrane preparation. The test is classed as cell membranes.
Test [7] deals with T2, Cannabinoid receptor (Mus musculus) (UniProt P47746+P47936). In words: Dissociation Constant in Mouse isolated vas deferens at 316 nM of compound using cannabinoid receptor agonist WIN-55 212-2. In kind it is functional, tissue-based. The method in brief:
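Vasa deferentia from MF1 mice (26–44 g) were electrically stimulated in an organ bath until twitches were stable. Percent twitch inhibition was measured. KB came from a single concentration ratio via (x−1)=B/KB, with ratios from (2+2) parallel line assays. Results are means with 95% confidence limits.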

Test [8] concerns the target T2, Cannabinoid receptor (Mus musculus). The test is described as follows: Dissociation Constant in Mouse isolated vas deferens at 316 nM of compound using cannabinoid receptor agonist WIN-55 212-2 (95% confidence limits). In kind it is functional, tissue-based. A digest of the protocol:
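Vasa deferentia from albino MF1 mice (26–44 g) in organ bath, electrically stimulated until twitch amplitude stable. Antagonist (DMSO vehicle) added 30 min before cumulative agonist additions at 5 min intervals, stimulating final 2 min of each. Inhibition relative to pre-agonist twitch; KB from single concentration ratio, (x − 1) = B/KB, via (2 + 2) parallel line assay; 95% confidence limits; n = 5 or 6.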

For test [9] the target is unchanged. In words: Dissociation Constant in Mouse isolated vas deferens at 31.6 nM of compound using cannabinoid receptor agonist WIN-55 212-2.

Broadly, the EC50 is the concentration giving half of the maximal effect. A high value points to lower potency in that assay. Broadly, the Ki is a measure of affinity in units of concentration, obtained from inhibition or displacement. A higher Ki goes with a looser hold on the target.

T2 sequence (P47746 whole entry, looked up): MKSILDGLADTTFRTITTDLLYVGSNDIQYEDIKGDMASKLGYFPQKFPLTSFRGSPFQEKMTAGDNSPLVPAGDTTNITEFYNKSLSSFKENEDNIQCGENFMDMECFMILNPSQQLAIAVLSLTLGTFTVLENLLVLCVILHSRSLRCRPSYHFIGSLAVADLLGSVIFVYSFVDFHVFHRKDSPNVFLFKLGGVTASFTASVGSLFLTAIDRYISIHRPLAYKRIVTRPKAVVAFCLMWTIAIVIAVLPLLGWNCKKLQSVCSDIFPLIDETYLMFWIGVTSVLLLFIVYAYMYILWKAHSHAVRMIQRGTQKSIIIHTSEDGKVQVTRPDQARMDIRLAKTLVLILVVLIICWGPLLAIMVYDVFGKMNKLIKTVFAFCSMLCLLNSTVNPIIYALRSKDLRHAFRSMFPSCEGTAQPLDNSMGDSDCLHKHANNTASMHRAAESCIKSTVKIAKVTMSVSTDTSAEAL
T2 sequence (P47936 whole entry, looked up): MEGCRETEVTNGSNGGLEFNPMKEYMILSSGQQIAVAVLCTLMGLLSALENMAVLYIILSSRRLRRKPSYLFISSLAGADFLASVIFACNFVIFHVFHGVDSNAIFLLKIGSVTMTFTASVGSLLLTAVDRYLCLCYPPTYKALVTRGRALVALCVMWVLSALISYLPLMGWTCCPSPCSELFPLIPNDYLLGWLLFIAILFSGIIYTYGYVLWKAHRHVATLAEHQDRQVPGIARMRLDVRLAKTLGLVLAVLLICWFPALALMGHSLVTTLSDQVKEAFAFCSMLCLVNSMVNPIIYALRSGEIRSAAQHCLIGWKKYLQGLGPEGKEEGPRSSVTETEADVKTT
T1 sequence (P20272 whole entry): as the sequence (P47746 whole entry, looked up) above, with D95E counted along it

`Cc1c(C(=O)NCCO)nn(-c2ccc(Cl)cc2Cl)c1-c1ccc(Cl)cc1` yielded an Emax in test [1] of -76.5. Moreover, the Selectivity in test [2] is 11. In test [3], this compound came in with an EC50 of 1670 µM.
The matching figures for `CCCCNC(=O)c1nn(-c2ccc(Cl)cc2Cl)c(-c2ccc(Cl)cc2)c1C`: -38.5, 119 and 8.54 µM.
In the case of `Cc1c(C(=O)NO)nn(-c2ccc(Cl)cc2Cl)c1-c1ccc(Cl)cc1`, the Selectivity in [2] amounted to 5.
The compound `Cc1c(C(=O)NCCCO)nn(-c2ccc(Cl)cc2Cl)c1-c1ccc(Cl)cc1` showed an Emax in test [1] of -83.3. This compound registered a Selectivity in test [2] of 8. The same compound registered an EC50 in test [3] of 241 µM.
Turning to `CNNC(=O)c1nn(-c2ccc(Cl)cc2Cl)c(-c2ccc(Cl)cc2)c1C`, the EC50 in test [3] stood at 12000 µM.
As for `Cc1c(C(=O)N[C@H](C)CO)nn(-c2ccc(Cl)cc2Cl)c1-c1ccc(Cl)cc1`, the Ki in test [4] stood at 1.77 µM; in [5] it was 0.0998 µM; in test [6], 0.117 µM. Besides, in [1], the Emax is -83. In test [2], this compound showed a Selectivity of 15. In [3], the concentration giving a half-maximal response (EC50) is 292 µM.
Take `CCNC(=O)c1nn(-c2ccc(Cl)cc2Cl)c(-c2ccc(Cl)cc2)c1C`: in test [1], the Emax is -46.9. The same compound registered a Selectivity in [2] of 67. The compound further had a concentration for a half-maximal effect (EC50) in test [3] of 30.3 µM.
On to `Cc1c(C(=O)NC(C)C)nn(-c2ccc(Cl)cc2Cl)c1-c1ccc(Cl)cc1`, for which the Emax in [1] was -46.4. In addition, the Selectivity in test [2] is 59. In addition, in test [3], the EC50 amounted to 16 µM.
For `Cc1c(C(=O)NN)nn(-c2ccc(Cl)cc2Cl)c1-c1ccc(Cl)cc1` the same measures were -71.7, 32 and 419 µM.
In test [1], `Cc1c(C(=O)NCC(C)C)nn(-c2ccc(Cl)cc2Cl)c1-c1ccc(Cl)cc1` gave an Emax of -11. The Kb in test [7] turned out to be 0.0212 µM. The Selectivity in [2] turned out to be 61. In addition, the EC50 in [3] turned out to be 7.54 µM.
Regarding `Cc1c(C(=O)N[C@@H](C)CO)nn(-c2ccc(Cl)cc2Cl)c1-c1ccc(Cl)cc1`, the inhibition constant Ki in test [4] stood at 5.9 µM; in [5], 0.123 µM; in [6], 0.117 µM. The compound further came in with an Emax in [1] of -83.8. For the same compound, the Selectivity in test [2] was found to be 50. In test [3], a half-maximal effect (EC50) was put at 294 µM.
`CCCNC(=O)c1nn(-c2ccc(Cl)cc2Cl)c(-c2ccc(Cl)cc2)c1C`: the Emax in test [1] is -35.7. In [2], this compound gave a Selectivity of 99. The compound also showed an EC50 in [3] of 11.1 µM.
The matching figures for `Cc1c(C(=O)NC2CCCCC2)nn(-c2ccc(Cl)cc2Cl)c1-c1ccc(Cl)cc1`: -22.1, 93 and 26 µM.
As to `Cc1c(C(=O)NCCCCO)nn(-c2ccc(Cl)cc2Cl)c1-c1ccc(Cl)cc1`, the Emax in test [1] is -79.5. In addition, in test [3], a half-maximal effect (EC50) was put at 304 µM.
The matching figures for `CCCCCNC(=O)c1nn(-c2ccc(Cl)cc2Cl)c(-c2ccc(Cl)cc2)c1C`: -7.4 and 5.27 µM.
In the case of `CCNNC(=O)c1nn(-c2ccc(Cl)cc2Cl)c(-c2ccc(Cl)cc2)c1C`, in test [3], the EC50 worked out at 495 µM.
`Cc1c(C(=O)NN2CCOCC2)nn(-c2ccc(Cl)cc2Cl)c1-c1ccc(Cl)cc1` showed an Emax in test [1] of -76.3. The same compound gave a Selectivity in test [2] of 105. This compound also returned a Kb in test [8] of 0.0125 µM. In [3], the concentration giving a half-maximal response (EC50) came to 38.9 µM.
In [1], `CCCCCCNC(=O)c1nn(-c2ccc(Cl)cc2Cl)c(-c2ccc(Cl)cc2)c1C` gave an Emax of -13. The Kb in test [9] is 0.0154 µM. The compound also gave a Selectivity in test [2] of 378. For the same compound, in [3], the EC50 stood at 29.4 µM.
